Yeast fitness data for 37 variants are collected here from the RNAGym collection of RNA variant scans (doi:10.1126/science.aae0568).

Variants at the floor of the assay were thinned out.

The labels stand for the following.
B1: tRNA (parent)
chain: GUUCCGUUGGCGUAAUGGUAACGCGUCUCCCUCCUAAGGAGAAGACUGCGGGUUCGAGUCCCGUACGGAACG

In this data set the parent is B1. Put plainly: yeast fitness relative to wild type (ratio to wild type); higher = fitter; tRNA-Arg(CCU), competitive growth, 37 C, YPD. The gist of the method: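 For this measurement, the tRNA-Arg(CCU) gene was varied by chemical synthesis at a 3% per-site mutation rate across 69 sites, and each variant was placed at the native genomic locus in Saccharomyces cerevisiae. The pooled strains went through a 24-hour competition in YPD at 37°C in six parallel replicates, with amplicons from start and end populations read by 100-nucleotide paired-end sequencing. Darwinian fitness relative to wild type followed from the change in each genotype's frequency. Genotypes needed ≥ 100 starting reads, and estimates < 0.5 were set to 0.5.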
With GUUCCGUUGGCGUAAUGGUAACGCGUCUCUCACCUUUGGAGAAGACUGCGGGUUCGAGUCACGUACGGAACG [C30U U32A A36U A37U C61A], the yeast fitness is no more than 0.5. As to GUUCCGUUGGCGUAAUGGUAACGCGUCUCUCUCCUAAGGAGAAGACUGCGGGUACGAGUCCCGUACGGAUCG [C30U U54A A70U], the yeast fitness is 0.572. Consider GUUCCGUUGGCGUAAUGGUAACGCGUCUCUCUCCUAAGGAGAAGACUGCGGGUACGAGUCCCGUACGGAGCG [C30U U54A A70G], for which the yeast fitness is 0.518. The result for GUUCCGUUGGCGUAAUGGUAACGCGUCUCUCUCCUAACGAGAAGACUGCGGGUUAGAGUCCCGUACAGAACG [C30U G38C C55A G67A] reads no more than 0.5; that for GUUCCGUUGGCGUAAUGGUAACGCGUCUCUCUCCUAAGGAGAAAACUGCGGGUUCGAGUGCCGUACGGAACG [C30U G44A C60G], no more than 0.5; that for GUUCCGUUGGCGUAAUGGUAACGCGUCUCUCUCCUAAGGAGAAGACUGCCGGUUCGAGUCCCGUAUGGAACG [C30U G50C C66U], 0.526. As for GUUCCGUUGGCGUAAUGGUAACGCGUCUCUCUCCUAAGGAGAAGACUGCGGGUCCGCGUCCCGUACGGACCG [C30U U54C A57C A70C], the yeast fitness is no more than 0.5.

As to GUUCCGUUGGCGUAAUGGUAACGCGUCUCUCUCCCAAGGAGCAGACUCCGGGUUCGAGUCCCGUACGGAACG [C30U U35C A42C G48C], the yeast fitness was no more than 0.5. For GUUCCGUUGGCGUAAUGGUAACGCGUCUCUCUCCUAAAGAGAAGACUGCGGAUUCGAGUCCCGUACGGAACG [C30U G38A G52A], the yeast fitness turned out to be 0.621. On to GUUCCGUUGGCGUAAUGGUAACGCGUCUCUCUCCUAAGGAGAAGACAGCGGGUUCGGGUCCCGUACCGAACG [C30U U47A A57G G67C], for which the yeast fitness was no more than 0.5. On to GUUCCGUUGGCGUAAUGGUAACGCGUCUCUCUCCUAAGGAGAAGACUGCGGGUUCGAAUCGCGUACGGAACG [C30U G58A C61G], for which the yeast fitness is no more than 0.5.

For GUUCCGUUGGCGUAAUGGUAACGCGUCUCUCUCCUAAGGAGAAAACUGCGGGUUCGAGUCCCGUUCGGAACG [C30U G44A A65U], the yeast fitness was no more than 0.5. For GUUCCGUUGGCGUAAUGGUAACGCGUCUCUCUCCUAAGGAGAAGACUGCGGGUCCGCGUCCCGUACGGAACG [C30U U54C A57C], the yeast fitness was no more than 0.5. For the variant GUUCCGUUGGCGUAAUGGUAACGCGUCUCCAUCCUGAGGAGAAGACUGCGGGUUCGUGUCCCGUACGGAACG [C31A A36G A57U], the yeast fitness stood at 0.539. For GUUCCGUUGGCGUAAUGGUAACGCGUCUCUCGCCUAAGGAGAAGACUGCGGGUUCGAGUCCCGAACGCAACG [C30U U32G U64A G68C], the yeast fitness is no more than 0.5. GUUCCGUUGGCGUAAUGGUAACGCGUCUCUCUCCAAAGGAGAAGACUGCGGGUUCGAGUCCCGUACGGAACG [C30U U35A]: the yeast fitness was determined as 0.63.

On to GUUCCGUUGGCGUAAUGGUAACGCGUCUCUCUCCUAAGGAGAAGACUCCGGGUUCGAGUCCCGUACGGAACG [C30U G48C], for which the yeast fitness worked out at 0.872. Consider GUUCCGUUGGCGUAAUGGUAACGCGUCUCUCUCCCAAGGAGAAGUCUGCGGGUUCGCGUCCCGUACGGAACG [C30U U35C A45U A57C], for which the yeast fitness is 0.534. The result for GUUCCGUUGGCGUAAUGGUAACGCGUCUCUCUCCUAACGGGAAGACUGCGGGUUCGAGUCCCGUACGGAACG [C30U G38C A40G] reads 0.569; that for GUUCCGUUGGCGUAAUGGUAACGCGUCUCUCUCCUAACGAGAAGACUGCGGGUUCGAGUCCCGUACGGAACG [C30U G38C], 0.66; that for GUUCCGUUGGCGUAAUGGUAACGCGUCUCUCUCCUAAUGAGAAGACUGCGGGUUCGAGUCCCGUACGGAACG [C30U G38U], 0.824. GUUCCGUUGGCGUAAUGGUAACGCGUCUCUCUCCAAAGGAGGAGACUGCGGGUUCGAGUCUCAUACGGAACG [C30U U35A A42G C61U G63A]: the yeast fitness turned out to be 0.519.

In the case of GUUCCGUUGGCGUAAUGGUAACGCGUCUCUCGCCUGUGGAGAAGACAGCGGGUUCGAGUCCCGUACGGAACG [C30U U32G A36G A37U U47A], the yeast fitness was found to be 0.559. In the case of GUUCCGUUGGCGUAAUGGUAACGCGUCUCUCUCCUAAGGAGAAGACAGCGGGUUCGAGUCCCGUACCGAACG [C30U U47A G67C] it was 0.567. GUUCCGUUGGCGUAAUGGUAACGCGUCUCUCUCCUAAGGAGAAGACUGCGGGUUCGAGACCCGUACGGAACG [C30U U59A]: the yeast fitness amounted to 0.828. With GUUCCGUUGGCGUAAUGGUAACGCGUCUCUCUCCUAAGGAGAAGACUGCGGGUUCGAGCCCCGUACGGAACG [C30U U59C], the yeast fitness was determined as 0.824. Consider GUUCCGUUGGCGUAAUGGUAACGCGUCUCUCUCCUAACGAGAAGACUGCGGGUUCGAGUCUCGUACGGAACG [C30U G38C C61U], for which the yeast fitness came out at 0.542. For GUUCCGUUGGCGUAAUGGUAACGCGUCUCUCUCCUAAGGAGAAGACCGCGGGUUCGAGUCCCGUGCGGAACG [C30U U47C A65G], the yeast fitness is no more than 0.5.

Regarding GUUCCGUUGGCGUAAUGGUAACGCGUCUCUCUCCUAAGGAGAAGACUGCGGGUACGAGUCCCGUAUGGACCG [C30U U54A C66U A70C], the yeast fitness is no more than 0.5. Take GUUCCGUUGGCGUAAUGGUAACGCGUCUCUCUCCUAAAGAGAAGACUGCGGGUUCGAGUCUCGUACGGAACG [C30U G38A C61U]: the yeast fitness was 0.692. As to GUUCCGUUGGCGUAAUGGUAACGCGUCUCUCUCCUAAGGAGAAGACCGCGGGUUCGAGUCCCGUACGGAACG [C30U U47C], the yeast fitness was determined as 0.835.

GUUCCGUUGGCGUAAUGGUAACGCGUCUCUCUCCUAAGCAGAAGACUGCGGGAUCGAGUCCCGUACGGAACG [C30U G39C U53A]: the yeast fitness was no more than 0.5. For GUUCCGUUGGCGUAAUGGUAACGCGUCUCUCUCCUAAGGAGAAGACUGCGGGUUCGAGUCCCGUACCGAACG [C30U G67C], the yeast fitness stood at 0.864. In the case of GUUCCGUUGGCGUAAUGGUAACGCGUCUCUCUCCUAAGGAGAAGACUGCGGGUUCGAGUCCCGUACAGAACG [C30U G67A], the yeast fitness is 0.921. As for GUUCCGUUGGCGUAAUGGUAACGCGUCUCUCUCCUAAGCAGAAGACUGCGGGUUCGAGUCCCGCACGGAACG [C30U G39C U64C], the yeast fitness is 0.528. As for GUUCCGUUGGCGUAAUGGUAACGCGUCUCUCCCCUAAGGAGAAGACUGCGGGUACGAGUCCCGUACGGAACG [C30U U32C U54A], the yeast fitness was no more than 0.5. Take GUUCCGUUGGCGUAAUGGUAACGCGUCUCUCUCCUAAGGAGAAGACUGCAGGUUCGAGUCCCGUACGAAACG [C30U G50A G68A]: the yeast fitness is no more than 0.5.
